# Assay results: ChEMBL document CHEMBL1800058, “Lathyrane diterpenoids from the roots of Euphorbia micractina and their biological activities” (J Nat Prod, 2011)
# Active and inactive are the calls of the source. The calls are words filed in the database; no cut-off is given here.
# Columns and labels:
# [1] = target: T1, Tyrosine-protein phosphatase non-receptor type 1 (Homo sapiens) (UniProt P18031); assay: Inhibition of human recombinant GST-tagged PTP1B assessed as conversion of para-nitrophenyl phosphate to para-nitrophenol at 10^-6 M after 10 mins by microplate spectrophotometer analysis
# T1 sequence (whole entry): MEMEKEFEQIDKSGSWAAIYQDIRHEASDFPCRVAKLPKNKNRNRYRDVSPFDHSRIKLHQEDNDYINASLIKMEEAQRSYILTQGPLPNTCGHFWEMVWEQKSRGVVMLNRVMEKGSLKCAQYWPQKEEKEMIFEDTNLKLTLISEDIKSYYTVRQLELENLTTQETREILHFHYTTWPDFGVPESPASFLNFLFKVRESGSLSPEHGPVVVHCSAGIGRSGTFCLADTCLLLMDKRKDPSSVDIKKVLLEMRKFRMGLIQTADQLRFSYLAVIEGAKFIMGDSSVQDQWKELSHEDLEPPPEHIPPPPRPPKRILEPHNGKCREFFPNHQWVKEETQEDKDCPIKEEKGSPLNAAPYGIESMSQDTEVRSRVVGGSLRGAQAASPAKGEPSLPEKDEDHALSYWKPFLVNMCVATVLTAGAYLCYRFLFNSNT
# [2] = test system: Liver microsomes; assay: Antioxidant activity against Fe2+-cystine-induced lipid peroxidation in rat liver microsomes at 10^-6 M after 15 mins by thiobarbituric acid method; assay type: functional; conditions: Microsome
# [3] = test system: MCF7; assay: Cytotoxicity against human MCF7 cells at 10^-6 M after 96 hrs by MTT assay; assay type: functional, cell-based
# [4] = test system: BGC-823; assay: Cytotoxicity against human BGC823 cells at 10^-6 M after 96 hrs by MTT assay; assay type: functional, cell-based
# [5] = test system: Aorta; assay: Vasorelaxant activity in Sprague-Dawley rat […] thoracic aorta assessed as inhibition of phenylephrine-induced vasoconstriction at 10^-6 M relative to control; assay type: functional; parameters: scale not given: the % may be the effect or the level left
# In short: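 Read-out was percent relaxation of phenylephrine-precontracted vessels. Verapamil served as the positive control at the same test concentration.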
# [6] = test system: Bel-7402; assay: Cytotoxicity against human Bel7402 cells at 10^-6 M after 96 hrs by MTT assay; assay type: functional, cell-based
# [7] = test system: Human immunodeficiency virus 1; assay: Antiviral activity against HIV1 harboring vesicular stomatitis virus glycoprotein infected in human 293T cells assessed as inhibition of viral replication at 10 uM after 48 hrs by luciferase activity based luminometer analysis; assay type: functional, organism-based
# [8] = test system: A549; assay: Cytotoxicity against human A549 cells at 10^-6 M after 96 hrs by MTT assay; assay type: functional, cell-based
# [9] = test system: HCT-8; assay: Cytotoxicity against human HCT8 cells at 10^-6 M after 96 hrs by MTT assay; assay type: functional, cell-based
# [10] = test system: KETR3; assay: Cytotoxicity against human Ketr3 cells at 10^-6 M after 96 hrs by MTT assay; assay type: functional, cell-based
# [11] = test system: Human immunodeficiency virus 1; assay: Antiviral activity against HIV1 harboring vesicular stomatitis virus glycoprotein infected in human 293T cells assessed as inhibition of viral replication after 48 hrs by luciferase activity based luminometer analysis; assay type: functional, organism-based; conditions: Human immunodeficiency virus 1, HEK-293T
Structure (SMILES),inhibition [1],Activity [2],Activity [3],Activity [4],Activity [5],Activity [6],Activity [7],Activity [8],Activity [9],Activity [10],IC50 [11]
C/C1=C\[C@H]2[C@@H](O)[C@@H](C)C[C@]2(OC(=O)c2ccccc2)C(=O)/C(C)=C/[C@H]2[C@H](CC1)C2(C)C,inactive,inactive,inactive,inactive,42%,inactive,inactive,inactive,inactive,inactive,–
CC(=O)O[C@H]1[C@@H](C)C[C@]2(OC(C)=O)C(=O)/C(C)=C/[C@H]3[C@H](CC/C(C)=C/[C@@H]12)C3(C)C,inactive,inactive,inactive,inactive,<30%,inactive,inactive,inactive,inactive,inactive,–
C/C1=C\[C@H]2[C@H](CC[C@@]3(C)O[C@@H]3[C@H]3[C@@H](OC(=O)c4ccccc4)[C@@H](C)C[C@]3(OC(=O)c3ccccc3)C1=O)C2(C)C,inactive,inactive,inactive,inactive,<30%,inactive,inactive,inactive,inactive,inactive,–
C/C1=C/C[C@H]2[C@H](/C=C(\C)C(=O)[C@@]3(O)C[C@H](C)[C@H](O)[C@@H]3[C@H]1OC(=O)/C=C/c1ccccc1)C2(C)C,inactive,inactive,inactive,inactive,<30%,inactive,inactive,inactive,inactive,inactive,–
C/C1=C\[C@H]2[C@@H](O)[C@@H](C)C[C@]2(OC(=O)/C=C/c2ccccc2)C(=O)/C(C)=C/[C@H]2[C@H](CC1)C2(C)C,inactive,inactive,inactive,inactive,<30%,inactive,–,inactive,inactive,inactive,8.2 µM
C/C1=C\[C@H]2[C@H](CC[C@@]3(C)O[C@@H]3[C@H]3[C@@H](OC(=O)c4ccccc4)[C@@H](C)C[C@]3(O)C1=O)C2(C)C,inactive,inactive,inactive,inactive,48%,inactive,inactive,inactive,inactive,inactive,–
CC(=O)O[C@@H]1[C@@H]2[C@H]3O[C@]3(C)CC[C@H]3[C@H](/C=C(\C)C(=O)[C@@]2(O)C[C@@H]1C)C3(C)C,inactive,inactive,inactive,inactive,<30%,inactive,inactive,inactive,inactive,inactive,–
CC(=O)O[C@@H]1[C@@H]2[C@H]3O[C@]3(C)CC[C@H]3[C@H](/C=C(\C)C(=O)[C@@]2(OC(=O)c2ccccc2)C[C@@H]1C)C3(C)C,inactive,inactive,inactive,inactive,41%,inactive,inactive,inactive,inactive,inactive,–
C/C1=C\[C@H]2[C@@H](OC(=O)/C=C/c3ccccc3)[C@@H](C)C[C@]2(O)C(=O)/C(C)=C/[C@H]2[C@H](CC1)C2(C)C,inactive,inactive,inactive,inactive,<30%,inactive,inactive,inactive,inactive,inactive,–
CC(=O)O[C@@H]1[C@@H]2[C@H]3O[C@]3(C)CC[C@H]3[C@H](/C=C(\C)C(=O)[C@@]2(OC(C)=O)C[C@@H]1C)C3(C)C,inactive,inactive,inactive,inactive,<30%,inactive,inactive,inactive,inactive,inactive,–
C/C1=C/C[C@H]2[C@@H](/C=C(\C)C(=O)[C@@]3(OC(=O)c4ccccc4)C[C@H](C)[C@H](O)[C@@H]3[C@@H]1O)C2(C)C,–,–,–,–,53%,–,inactive,–,–,–,–
C/C1=C\[C@H]2[C@H](CC[C@@]3(C)O[C@@H]3[C@H]3[C@@H](OC(=O)/C=C/c4ccccc4)[C@@H](C)C[C@]3(O)C1=O)C2(C)C,inactive,inactive,inactive,inactive,<30%,inactive,inactive,inactive,inactive,inactive,–
C=C1CC[C@H]2[C@H](/C=C(\C)C(=O)[C@@]3(OC(=O)/C=C/c4ccccc4)C[C@H](C)[C@H](O)[C@@H]3[C@H]1O)C2(C)C,inactive,inactive,inactive,inactive,<30%,inactive,inactive,inactive,inactive,inactive,–
CC(=O)O[C@@H]1[C@H]2[C@@H](O)/C(C)=C\C[C@H]3[C@H](/C=C(\C)C(=O)[C@@]2(OC(=O)c2ccccc2)C[C@@H]1C)C3(C)C,inactive,inactive,inactive,inactive,48%,inactive,inactive,inactive,inactive,inactive,–
CC(=O)O[C@H]1/C(C)=C\C[C@H]2[C@H](/C=C(\C)C(=O)[C@@]3(OC(=O)c4ccccc4)C[C@H](C)[C@H](O)[C@H]13)C2(C)C,inactive,inactive,inactive,inactive,50%,inactive,inactive,inactive,inactive,inactive,–
CC(=O)O[C@]12C[C@H](C)[C@H](O)[C@@H]1[C@H]1O[C@]1(C)CC[C@H]1[C@H](/C=C(\C)C2=O)C1(C)C,inactive,inactive,inactive,inactive,<30%,inactive,inactive,inactive,inactive,inactive,–
COc1ccc(CCN(C)CCCC(C#N)(c2ccc(OC)c(OC)c2)C(C)C)cc1OC (configuration not stated) [VERAPAMIL],–,–,–,–,44%,–,–,–,–,–,–
C/C1=C/C[C@H]2[C@@H](/C=C(\C)C(=O)[C@@]3(O)C[C@H](C)[C@H](OC(=O)/C=C/c4ccccc4)[C@H]3[C@H]1O)C2(C)C,inactive,inactive,inactive,inactive,<30%,inactive,inactive,inactive,inactive,inactive,–
C/C1=C/C[C@H]2[C@H](/C=C(\C)C(=O)[C@@]3(OC(=O)/C=C/c4ccccc4)C[C@H](C)[C@@H]4OC(C)(C)O[C@@H]1[C@@H]43)C2(C)C,inactive,inactive,inactive,inactive,<30%,inactive,–,inactive,inactive,inactive,–
